Assays:
Assay type in all cases: functional
[1] = test system: NCI/ADR-RES; test: Cytotoxicity against human NCI/ADR-RES cells assessed as cell growth at 10 uM; settings: read-out: Activity
Summary of the method: (§1)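 NCI-60 screen: cells grown in RPMI 1640 with 5% FBS and 2 mM L-glutamine, plated at 5000–40,000 cells/well according to doubling time, and preincubated 24 h at 37 °C, 5% CO2. The single 10 µM dose (DMSO stock) was added, then incubated 48 h. Cells were TCA-fixed and stained with 0.4% SRB, read at 515 nm, and growth % calculated against time-zero and control plates.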

[2] = test system: SF-268; test: Cytotoxicity against human SF268 cells assessed as cell growth at 0.001 uM after 48 hrs by sulforhodamine B assay; settings: SF-268, 48 h, read-out: Activity
[3] = test system: T47D; test: Cytotoxicity against human T47D cells assessed as cell growth at 0.001 uM after 48 hrs by sulforhodamine B assay; settings: read-out: Activity
[4] = test system: MDA-MB-435; test: Growth inhibition of human MDA-MB-435 cells after 48 hrs by sulforhodamine B assay; settings: MDA-MB-435, 48 h; for CC50: read-out: LC50 (the source's name)
Summary of the method: (§2)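 NCI 60-cell screen, five-dose mode. Cells grown in RPMI 1640 with 5% FBS and 2 mM L-glutamine and plated at 5000-40,000 cells/well according to doubling time. After 24 h preincubation, a Tz plate was TCA-fixed. Five concentrations (10-fold or 1/2 log dilutions) were applied for 48 h at 37 °C. SRB staining read at 515 nm. IC50 taken from [(Ti-Tz)/(C-Tz)]×100 = 50.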

[5] = test system: UACC-62; test: Cytotoxicity against human UACC62 cells assessed as cell growth at 10 uM after 48 hrs by sulforhodamine B assay; settings: UACC-62, 48 h, read-out: Activity
[6] = test system: NCI-H522; test: Cytotoxicity against human NCI-H522 cells assessed as cell growth at 0.01 uM after 48 hrs by sulforhodamine B assay; settings: NCI-H522, 48 h, read-out: Activity
[7] = test system: M14; test: Cytotoxicity against human M14 cells assessed as cell growth at 10 uM; settings: read-out: Activity; summary of the method: as §1
[8] = test system: MCF7; test: Cytotoxicity against human MCF7 cells assessed as cell growth at 0.01 uM after 48 hrs by sulforhodamine B assay; settings: MCF7, 48 h, read-out: Activity
[9] = test system: OVCAR-8; test: Cytotoxicity against human OVCAR8 cells assessed as cell growth at 0.01 uM after 48 hrs by sulforhodamine B assay; settings: OVCAR-8, 48 h, read-out: Activity
[10] = test system: MDA-MB-231; test: Cytotoxicity against human MDA-MB-231 cells assessed as cell growth at 10 uM; settings: read-out: Activity; summary of the method: as §1
[11] = test system: SF-295; test: Growth inhibition of human SF295 cells after 48 hrs by sulforhodamine B assay; settings: SF-295, 48 h; for CC50: read-out: LC50 (the source's name); summary of the method: as §2
[12] = test system: CAKI-1; test: Cytotoxicity against human Caki1 cells assessed as cell growth at 10 uM; settings: read-out: Activity
Summary of the method: (§3)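 Single-dose NCI-60 screen at 10 µM. Cells were grown in RPMI 1640 with 5% FBS and 2 mM L-glutamine, then treated for 48 h at 37 °C. Protein was measured by SRB staining with absorbance at 515 nm. Percentage growth was recorded, and inhibition percentage was calculated as 100 minus growth percentage.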

[13] = test system: NCI/ADR-RES; test: Cytotoxicity against human NCI/ADR-RES cells assessed as cell growth at 10 uM after 48 hrs by sulforhodamine B assay; settings: read-out: Activity
[14] = test system: SK-MEL-2; test: Cytotoxicity against human SK-MEL-2 cells assessed as cell growth at 10 uM; settings: read-out: Activity; summary of the method: as §1
[15] = test system: UACC-257; test: Cytotoxicity against human UACC257 cells assessed as cell growth at 10 uM; settings: read-out: Activity; summary of the method: as §1
[16] = test system: MCF7; test: Cytotoxicity against human MCF7 cells assessed as cell growth at 10 uM; settings: read-out: Activity; summary of the method: as §1
[17] = test system: NCI-H522; test: Growth inhibition of human NCI-H522 cells after 48 hrs by sulforhodamine B assay; settings: NCI-H522, 48 h; for CC50: read-out: LC50 (the source's name); summary of the method: as §2
[18] = test system: CAKI-1; test: Cytotoxicity against human Caki1 cells assessed as cell growth at 100 nM after 48 hrs by sulforhodamine B assay; settings: CAKI-1, 48 h, read-out: Activity
[19] = test system: A549; test: Cytotoxicity against human A549 cells assessed as cell growth at 10 uM; settings: read-out: Activity; summary of the method: as §3
[20] = test system: CCRF-CEM; test: Cytotoxicity against human CCRF-CEM cells assessed as cell growth at 100 nM after 48 hrs by sulforhodamine B assay; settings: read-out: Activity
Summary of the method: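 NCI-60 five-dose screen. Cells were grown in RPMI 1640 with 5% FBS and 2 mM L-glutamine, plated at 5000–40,000 cells/well and preincubated for 24 h. Time-zero plates were TCA-fixed. DMSO-solubilized drug was added at five concentrations (10-fold or ½-log serial dilutions) for 48 h at 37 °C, 5% CO2. Cells were TCA-fixed, stained with 0.4% SRB and read at 515 nm. Percent growth used time-zero, control and test absorbances.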

[21] = test system: MDA-MB-468; test: Cytotoxicity against human MDA-MB-468 cells assessed as cell growth at 0.001 uM after 48 hrs by sulforhodamine B assay; settings: MDA-MB-468, 48 h, read-out: Activity
[22] = test system: HCT-116; test: Cytotoxicity against human HCT116 cells assessed as cell growth at 10 uM; settings: read-out: Activity; summary of the method: as §3
[23] = test system: NCI-H322M; test: Cytotoxicity against human NCI-H322M cells assessed as cell growth at 1 uM after 48 hrs by sulforhodamine B assay; settings: read-out: Activity
[24] = test system: OVCAR-5; test: Cytotoxicity against human OVCAR5 cells assessed as cell growth at 10 uM; settings: read-out: Activity; summary of the method: as §1
[25] = test system: MDA-MB-435; test: Cytotoxicity against human MDA-MB-435 cells assessed as cell growth at 1 uM after 48 hrs by sulforhodamine B assay; settings: MDA-MB-435, 48 h, read-out: Activity
[26] = test system: SW-620; test: Cytotoxicity against human SW620 cells assessed as cell growth at 10 uM; settings: read-out: Activity; summary of the method: as §1
[27] = test system: MOLT-4; test: Cytotoxicity against human MOLT4 cells assessed as cell growth at 0.001 uM after 48 hrs by sulforhodamine B assay; settings: MOLT-4, 48 h, read-out: Activity
[28] = test system: MDA-MB-435; test: Cytotoxicity against human MDA-MB-435 cells assessed as cell growth at 0.001 uM after 48 hrs by sulforhodamine B assay; settings: MDA-MB-435, 48 h, read-out: Activity
[29] = test system: TK-10; test: Cytotoxicity against human TK10 cells assessed as cell growth at 0.01 uM after 48 hrs by sulforhodamine B assay; settings: TK-10, 48 h, read-out: Activity
[30] = test system: HOP-92; test: Cytotoxicity against human HOP92 cells assessed as cell growth at 1 uM after 48 hrs by sulforhodamine B assay; settings: HOP-92, 48 h, read-out: Activity
[31] = test system: TK-10; test: Cytotoxicity against human TK10 cells assessed as cell growth at 0.001 uM after 48 hrs by sulforhodamine B assay; settings: TK-10, 48 h, read-out: Activity
[32] = test system: SNB-19; test: Cytotoxicity against human SNB19 cells assessed as cell growth at 100 nM after 48 hrs by sulforhodamine B assay; settings: SNB-19, 48 h, read-out: Activity
[33] = test system: SF-295; test: Cytotoxicity against human SF295 cells assessed as cell growth at 10 uM; settings: read-out: Activity; summary of the method: as §1
[34] = test system: MOLT-4; test: Cytotoxicity against human MOLT4 cells assessed as cell growth at 1 uM after 48 hrs by sulforhodamine B assay; settings: MOLT-4, 48 h, read-out: Activity

SMILES | growth at 10 µM [1] | growth at 0.001 µM [2] | growth at 0.001 µM [3] | CC50 [4] | growth at 10 µM [5] | growth at 0.01 µM [6] | growth at 10 µM [7] | growth at 0.01 µM [8] | growth at 0.01 µM [9] | growth at 10 µM [10] | GI50 [11] | TGI [11] | CC50 [11] | growth at 10 µM [12] | growth at 10 µM [13] | growth at 10 µM [14] | growth at 10 µM [15] | growth at 10 µM [16] | GI50 [17] | TGI [17] | also measured
Cc1cc(O)cc(-c2nn(CC#N)cc2-c2ccnc(-c3ccc(Oc4ccccc4)cc3)c2)c1 | 37.9% | 88% | 95% | 60.6 µM | -95% | 72% | 55.1% | 92% | 91% | 46.7% | 4.42 µM | 21.2 µM | 75.2 µM | 58.8% | -52% | 73.9% | 71.7% | 18.4% | 2.72 µM | 10.4 µM | GI50 [4]: 2.32 µM; TGI [4]: 6.84 µM; CC50 [17]: 35.1 µM; growth at 0.1 µM [18]: 75%; growth at 10 µM [19]: 42%; growth at 0.1 µM [20]: 86%; growth at 0.001 µM [21]: 91%; growth at 10 µM [22]: 25.7%; growth at 1 µM [23]: 35%; growth at 10 µM [24]: 96.8%; growth at 1 µM [25]: -18%; growth at 10 µM [26]: 53.9%; growth at 0.001 µM [27]: 99%; growth at 0.001 µM [28]: 103%; growth at 0.01 µM [29]: 99%; growth at 1 µM [30]: -67%; growth at 0.001 µM [31]: 91%; growth at 0.1 µM [32]: 94%; growth at 10 µM [33]: 77.7%; growth at 1 µM [34]: -16%
COc1cc(C)cc(-c2nn(CC#N)cc2-c2ccc(-c3cccc(C(C)=O)c3)nc2)c1 | -25.8% | 99% | 88% | > 100 µM | 25% | 82% | 6.52% | 97% | 88% | 34.8% | 2.63 µM | > 100 µM | > 100 µM | 17.8% | -14% | 35.4% | 50.8% | 8.74% | 1.64 µM | 6.72 µM | CC50 [17]: > 100 µM; growth at 0.1 µM [18]: 69%; growth at 10 µM [19]: 38.8%; growth at 0.1 µM [20]: 77%; growth at 0.001 µM [21]: 83%; growth at 10 µM [22]: 10.3%; growth at 1 µM [23]: 24%; growth at 10 µM [24]: 91.3%; growth at 1 µM [25]: -44%; growth at 10 µM [26]: 24.8%; growth at 0.001 µM [27]: 97%; growth at 0.001 µM [28]: 101%; growth at 0.01 µM [29]: 100%; growth at 1 µM [30]: -4%; growth at 0.001 µM [31]: 99%; growth at 0.1 µM [32]: 99%; growth at 10 µM [33]: 16.9%; growth at 1 µM [34]: 19%
